Experimental data from article PMC11413667 (Acta Pharmaceutica Sinica. B, 2024).

Experiments:
4T1 cells [1] = test: MTT cytotoxicity; format: cell-based, mouse; conditions: increasing dosage, n = 4
Summary of the method: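 4T1 cells, cultured in DMEM with 10% FBS and 1% pen-strep at 37 °C, 5% CO2, were seeded overnight until adherent. They were then exposed to a concentration series of test compound. Light groups received 638 nm, 29.8 mW/cm2 for 12 min. Viability was measured by standard MTT relative to untreated cells, n = 4, mean ± SD.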

4T1 tumor = conditions: i.v., PT 20 mg/kg, PTI 25 mg/kg, 0.5-12 h
4T1 cells [2] = test: Annexin V-FITC/PI flow cytometry; format: cell-based, mouse; conditions: upon light
Summary of the method: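 Mouse 4T1 cells, grown in DMEM with 10% FBS and 1% pen-strep at 37 °C, 5% CO2, were exposed to test compound at one fixed concentration for 6 h in the dark. Cells were then irradiated (638 nm, 29.8 mW/cm2, 15 min) or left unirradiated, and stained with Annexin V-FITC and PI for 15 min. Apoptotic and necrotic fractions were read by flow cytometry.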

Compound	Cytotoxicity (MTT), ICG-001 alone (4T1 cells [1])	Tumor accumulation (fluorescence imaging) (4T1 tumor)	Cells in apoptosis or necrosis state (4T1 cells [2])
O=C1[C@H](Cc2ccc(O)cc2)N2C(=O)CCN(C(=O)NCc3ccccc3)[C@H]2CN1Cc1cccc2ccccc12 [ICG-001]	could hardly retard the cell expansion	–	–
Palmitic-K(PpIX)-HAIYPRH [PT]	–	weaker tumor accumulation than PTI	less than a quarter
